In ChEMBL document CHEMBL3091301, “Xanthohumol modulates inflammation, oxidative stress, and angiogenesis in type 1 diabetic rat skin wound healing” (2013) one finds Activity data, which are given here for one molecule.

Calls of active or inactive are those of the source. The rule behind the calls is not given here.

Experiment [1] has as its system Rattus norvegicus. Briefly: Antiangiogenic activity in streptozotocin-induced diabetic Wistar rat model assessed as decrease in microvessel density in wound region at 10 mg/L, po administered with superbock stout beer for […] prior to wounding measured on day 7 post-wounding by wound healing assay. It is filed as functional, organism-based. In short, it runs like this:
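Beverage given ad libitum, renewed every two days, kept in dark bottles. Vessels counted in three dorsal skin wound sections per animal and normalized to section area; each separate stained endothelial cell or cluster counted as one vessel; n = 4–6.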

For experiment [2], the system named is Rattus norvegicus. Briefly: Antioxidant activity in streptozotocin-induced diabetic Wistar rat model assessed as increase in reduced/oxidized glutathione ratio in serum at 10 mg/L, po administered with superbock stout beer for 5 weeks prior to wounding measured on day 7 post-wounding by RP-HPLC analysis. It counts as functional, organism-based. In short, it runs like this: (§1)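 Plasma reduced and oxidized glutathione separated and quantified by reversed-phase HPLC with a GSH/GSSG kit. Samples came from skin-injured STZ-diabetic rats after five weeks of ad libitum beverage. Expressed as percent of control; n = 4–6.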

Experiment [3] has as its system Rattus norvegicus. Briefly: Antioxidant activity in streptozotocin-induced diabetic Wistar rat model assessed as reduction in 3-NT protein expression in liver at 10 mg/L, po administered with superbock stout beer for 5 weeks prior to wounding measured on day 7 post-wounding by Western blotting analysis (reference value: 5.52 +/- 1.64%). It is filed as functional. Also noted: scale not given: the % may be the effect or the level left. (A western blot detects proteins with antibodies after separation by electrophoresis.)

Experiment [4] relates to Rattus norvegicus. Put plainly: Antioxidant activity in streptozotocin-induced diabetic Wistar rat model assessed as increase in reduced glutathione level in serum at 10 mg/L, po administered with superbock stout beer for 5 weeks prior to wounding measured on day 7 post-wounding by RP-HPLC analysis. It counts as functional, organism-based. In short, it runs like this:
as §1

For experiment [5], the system named is Rattus norvegicus. Put plainly: Antiinflammatory activity in streptozotocin-induced diabetic Wistar rat model assessed as reduction in nitric oxide level in serum at 10 mg/L, po administered with superbock stout beer for 5 weeks prior to wounding measured on day 7 post-wounding by Griess method relative to control. It counts as functional, organism-based. For orientation: Griess reagent forms a coloured azo dye with nitrite.

In experiment [6] the test system is Rattus norvegicus. Put plainly: Antiangiogenic activity in streptozotocin-induced diabetic Wistar rat model assessed as reduction in VEGF-A level in plasma at 10 mg/L, po administered with superbock stout beer for 5 weeks prior to wounding measured on day 7 post-wounding by ELISA. It counts as functional, organism-based. In short, it runs like this: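 STZ-diabetic male Wistar rats (50 mg/kg i.p.; glucose >250 mg/dL) drinking the beverage ad libitum for five weeks, with skin injury. Plasma VEGF-A measured by rat VEGF Quantikine ELISA per kit instructions; means ± SEM, n = 4–6; ANOVA with Bonferroni.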

The subject of experiment [7] is Rattus norvegicus. Put plainly: Antioxidant activity in streptozotocin-induced diabetic Wistar rat model assessed as reduction in protein carbonylation in kidney at 10 mg/L, po administered with superbock stout beer for 5 weeks prior to wounding measured on day 7 post-wounding by Western blotting analysis relative to control. It is filed as functional, organism-based.

The test system of experiment [8] is Rattus norvegicus. Put plainly: Antioxidant activity in streptozotocin-induced diabetic Wistar rat model assessed as reduction in hepatic protein carbonylation at 10 mg/L, po administered with superbock stout beer for 5 weeks prior to wounding measured on day 7 post-wounding by Western blotting analysis (reference value: 13.80 +/- 1.12%). It counts as functional. Also noted: scale not given: the % may be the effect or the level left.

Experiment [9] has as its system Rattus norvegicus. Put plainly: Antioxidant activity in streptozotocin-induced diabetic Wistar rat model assessed as reduction in 3-NT protein expression in kidney at 10 mg/L, po administered with superbock stout beer for 5 weeks prior to wounding measured on day 7 post-wounding by Western blotting analysis (reference value: 3.76 +/- 0.57%). It is filed as functional. Set-up: scale not given: the % may be the effect or the level left.

Experiment [10] concerns Rattus norvegicus. Briefly: Antioxidant activity in streptozotocin-induced diabetic Wistar rat model assessed as decrease in H2O2 release in kidney at 10 mg/L, po administered with superbock stout beer for 5 weeks prior to wounding measured on day 7 post-wounding by fluorescence assay relative to control. It counts as functional, organism-based. In short, it runs like this:
(§2)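 Fresh kidney or liver cut into 3 mm3 pieces and incubated 90 min at 37 °C in oxygenated, shaken Krebs-HEPES (pH 7.4, 5 mM glucose). H2O2 released measured by Amplex Red fluorescence. Expressed as percent of healthy control; means ± SEM, n = 4–6.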

The test system of experiment [11] is Rattus norvegicus. Briefly: Antiinflammatory activity in streptozotocin-induced diabetic Wistar rat model assessed as reduction in N-acetylglucosaminidase level in serum at 10 mg/L, po administered with superbock stout beer for 5 weeks prior to wounding measured on day 7 post-wounding relative to control. It counts as functional, organism-based.
In experiment [12] the test system is Rattus norvegicus. Briefly: Antioxidant activity in streptozotocin-induced diabetic Wistar rat model assessed as […] in H2O2 release in liver at 10 mg/L, po administered with superbock stout beer for 5 weeks prior to wounding measured on day 7 post-wounding by fluorescence assay relative to control. It counts as functional, organism-based. An outline of the steps: as §2

The subject of experiment [13] is Rattus norvegicus. Put plainly: Antiinflammatory activity in streptozotocin-induced diabetic Wistar rat model assessed as reduction in IL1beta level in serum at 10 mg/L, po administered with superbock stout beer for 5 weeks prior to wounding measured on day 7 post-wounding by ELISA (reference value: 20.94 +/- 2.17 pg/mL). It counts as functional. Background: ELISA stands for enzyme-linked immunosorbent assay.

Consider `COc1cc(O)c(CC=C(C)C)c(O)c1C(=O)/C=C/c1ccc(O)cc1` [XANTHOHUMOL], for which the outcome in the experiment on Rattus norvegicus [1], in the experiment with Rattus norvegicus [2], in the experiment on Rattus norvegicus [4], in the experiment on Rattus norvegicus [5], with Rattus norvegicus [6] and in the experiment with Rattus norvegicus [7] was Active. The result in the experiment on Rattus norvegicus [10], in the experiment with Rattus norvegicus [11] and with Rattus norvegicus [12] was Active. Moreover, the Activity came out at 1.38% with Rattus norvegicus [3], 4.67% in the experiment on Rattus norvegicus [8], 1.99% with Rattus norvegicus [9] and 13.36 pg/mL with Rattus norvegicus [13].
